In ChEMBL document CHEMBL4396890, “Synthesis, Biological Evaluation, Structure-Activity Relationship, and Mechanism of Action Studies of Quinoline-Metronidazole Derivatives Against Experimental Visceral Leishmaniasis” (J Med Chem, 2019):
Calls of active or inactive are those of the source. The rule behind the calls is not given here.

What was measured:
[1] = Toxicity in BALB/c mouse infected with Leishmania donovani MHOM/IN/80/Dd8 promastigotes assessed as death at 12.5 to 200 mg/kg, ip administered once daily for 5 days measured up to 7 days post dose; type: organism-based; details: in vivo
Outline: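 BALB/c mice (20 ± 2 g) were infected by tail-vein injection of 2 × 10^7 stationary-phase promastigotes. At day 15 they received ip doses in 8% DMSO/PBS for 5 consecutive days and were killed at day 7 post-treatment. Survival, general health and body weight were monitored; 5 mice per group.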

[2] = Stability of the compound in simulated intestinal fluid assessed as parent compound remaining measured after 2 hrs by UPLC analysis; type: ADME; details: read-out: Stability
Outline: (§1)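 Compound incubated 2 h in simulated gastric fluid (pH 1.2) […] or in simulated intestinal fluid (pH 6.5) […]; the percentage of intact compound remaining was reported.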

[3] = system: Leishmania donovani; test: Antileishmanial activity against Leishmania donovani MHOM/IN/80/Dd8 amastigotes harboring luciferase reporter gene infected in mouse J774 cells at 25 uM after 48 hrs by Steady-Glo luminescence assay relative to control; type: functional; details: MHOM/IN/80/Dd8, J774, 48 h
Outline: (§2)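 Infection of J774 macrophages with L. donovani Dd8 promastigotes at a 1:8 cell:parasite ratio. Compounds were diluted 2-fold in RPMI over 3.125–100 μM final and applied for 48 h. Amastigote inhibition was read by luciferase (RLU) or by Giemsa count of amastigotes per 100 macrophages. IC50 was from dose–response; n = 3 independent experiments done in replicate.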

[4] = system: Leishmania donovani; test: Antileishmanial activity against Leishmania donovani MHOM/IN/80/Dd8 promastigotes infected in BALB/c mouse assessed as reduction in parasite load in liver at 50 mg/kg, ip administered once daily for 5 days measured 7 days post dose by giemsa staining-based assay relative to control; type: functional; parameters: scale not given: the % may be the effect or the level left
Outline: (§3)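 Hamster-passaged strain was transformed to promastigotes. Stationary-phase cells (2 × 10^7 in 0.2 mL PBS) were injected into the tail vein of BALB/c mice. From day 15 post-infection, mice received compound ip in 8% DMSO in PBS for 5 consecutive days, 5 mice per group. Mice were killed day 7 post-treatment. Liver and spleen burden was read from Giemsa-stained stamp smears as LDU.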

[5] = system: Leishmania donovani; test: Antileishmanial activity against Leishmania donovani MHOM/IN/80/Dd8 amastigotes harboring luciferase reporter gene infected in mouse J774 cells at 100 uM after 48 hrs by Steady-Glo luminescence assay; type: functional, organism-based; outline: as §2
[6] = system: Leishmania donovani; test: Antileishmanial activity against Leishmania donovani MHOM/IN/80/Dd8 promastigotes infected in BALB/c mouse assessed as reduction in parasite load in spleen at 200 mg/kg, ip administered once daily for 5 days measured 7 days post dose by giemsa staining-based assay relative to control; type: functional; parameters: scale not given: the % may be the effect or the level left; outline: as §3
[7] = system: Leishmania donovani; test: Antileishmanial activity against Leishmania donovani MHOM/IN/80/Dd8 promastigotes infected in ip dosed BALB/c mouse assessed as reduction in parasite load in liver administered once daily for 5 days measured 7 days post dose by giemsa staining-based assay; type: functional, organism-based; outline: as §3
[8] = system: Leishmania donovani; test: Antileishmanial activity against Leishmania donovani MHOM/IN/80/Dd8 promastigotes harboring luciferase reporter gene after 48 hrs by MTT assay relative to control; type: functional
Outline: (§4)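 Luciferase-expressing L. donovani Dd8 promastigotes were grown at 24 °C in M199 with 10% heat-inactivated FBS and G418 20 μg/mL. They were exposed to a range of concentrations for 48 h, and viability was read by MTT absorbance as percent of untreated control. IC50 was from dose–response; n = 3 independent experiments done in replicate.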

[9] = Stability in rat plasma assessed as parent compound remaining at 10 ug/ml measured after 2 hrs by UPLC analysis; type: ADME, cell-free; details: read-out: Stability
[10] = Half life in rat liver microsomes at 10 ug/ml preincubated for 5 mins followed by NADPH addition measured after 60 mins by UPLC analysis; type: ADME, Microsome
Outline: (§5)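 Compound was incubated with rat liver microsomes, sampling % remaining up to 60 min. In vitro half-life and related parameters came from a plot of ln(% remaining) versus incubation time.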

[11] = system: Leishmania donovani; test: Antileishmanial activity against Leishmania donovani MHOM/IN/80/Dd8 promastigotes harboring luciferase reporter gene after 48 hrs by Steady-Glo luminescence assay relative to control; type: functional
Outline: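 Luciferase-expressing L. donovani Dd8 promastigotes were grown at 24 °C in M199 with 10% heat-inactivated FBS and G418 20 μg/mL. They were treated at varied concentrations for 24 and 48 h, and inhibition was read as relative luminescence units versus untreated control. IC50 was from dose–response; screening values are mean ± SD of at least three experiments in duplicate.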

[12] = system: Leishmania donovani; test: Antileishmanial activity against Leishmania donovani MHOM/IN/80/Dd8 promastigotes harboring luciferase reporter gene after 48 hrs by MTT assay; type: functional, organism-based; details: for IC50: MHOM/IN/80/Dd8, 48 h; outline: as §4
[13] = Intrinsic clearance in rat liver microsomes at 10 ug/ml preincubated for 5 mins followed by NADPH addition measured after 60 mins by UPLC analysis; type: ADME, Microsome; details: read-out: CLH; outline: as §5
[14] = system: Leishmania donovani; test: Antileishmanial activity against Leishmania donovani MHOM/IN/80/Dd8 promastigotes infected in ip dosed BALB/c mouse assessed as reduction in parasite load in spleen administered once daily for 5 days measured 7 days post dose by giemsa staining-based assay; type: functional, organism-based; outline: as §3
[15] = system: Leishmania donovani; test: Antileishmanial activity against Leishmania donovani MHOM/IN/80/Dd8 amastigotes harboring luciferase reporter gene infected in mouse J774 cells at 50 uM after 48 hrs by Giemsa staining-based microscopic assay relative to control; type: functional; details: MHOM/IN/80/Dd8, J774, 48 h; outline: as §2
[16] = Stability of the compound in simulated gastric fluid assessed as parent compound remaining measured after 2 hrs by UPLC analysis; type: ADME; details: read-out: Stability; outline: as §1
[17] = system: Leishmania donovani; test: Antileishmanial activity against Leishmania donovani MHOM/IN/80/Dd8 amastigotes harboring luciferase reporter gene infected in mouse J774 cells after 48 hrs by Giemsa staining-based microscopic assay; type: functional, organism-based; details: for IC50: MHOM/IN/80/Dd8, J774, 48 h; outline: as §2
[18] = Stability in rat liver microsomes assessed as parent compound remaining at 10 ug/ml preincubated for 5 mins followed by NADPH addition measured after 60 mins by UPLC analysis; type: ADME, Microsome; details: read-out: Stability
Outline: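 Compound incubated with rat liver microsomes and the percentage remaining was followed over time up to 60 min. In vitro half-life and related parameters were derived from a plot of the natural log of percent remaining against incubation time.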

[19] = system: Leishmania donovani; test: Antileishmanial activity against Leishmania donovani MHOM/IN/80/Dd8 promastigotes infected in BALB/c mouse assessed as reduction in parasite load in spleen at 50 mg/kg, ip administered once daily for 5 days measured 7 days post dose by giemsa staining-based assay relative to control; type: functional; parameters: scale not given: the % may be the effect or the level left; outline: as §3
[20] = system: Leishmania donovani; test: Antileishmanial activity against Leishmania donovani MHOM/IN/80/Dd8 amastigotes harboring luciferase reporter gene infected in mouse J774 cells after 48 hrs by Steady-Glo luminescence assay; type: functional, organism-based; details: for IC50: MHOM/IN/80/Dd8, J774, 48 h; outline: as §2
[21] = system: Leishmania donovani; test: Antileishmanial activity against Leishmania donovani MHOM/IN/80/Dd8 promastigotes infected in BALB/c mouse assessed as reduction in parasite load in liver at 200 mg/kg, ip administered once daily for 5 days measured 7 days post dose by giemsa staining-based assay relative to control; type: functional; parameters: scale not given: the % may be the effect or the level left; outline: as §3
[22] = system: Leishmania donovani; test: Antileishmanial activity against Leishmania donovani MHOM/IN/80/Dd8 promastigotes harboring luciferase reporter gene at 100 uM after 48 hrs by MTT assay; type: functional, organism-based; outline: as §4
[23] = system: Leishmania donovani; test: Antileishmanial activity against Leishmania donovani MHOM/IN/80/Dd8 amastigotes harboring luciferase reporter gene infected in mouse J774 cells at 100 uM by Giemsa staining-based microscopic assay; type: functional, organism-based; outline: as §2

SMILES	Activity [1]	remaining at 2 h [2]	inhibition at 25 µM [3]	Activity [4]	inhibition [5]	Activity [6]	Activity [7]	Imax [8]	remaining at 2 h, 10 ug/ml [9]	half-life at 10 ug/ml [10]	Imax [11]	inhibition [12]	IC50 [12]	microsomal CLint at 10 ug/ml [13]	Activity [14]	inhibition at 50 µM [15]	remaining at 2 h [16]	inhibition [17]	IC50 [17]	remaining at 1 h, 10 ug/ml [18]	also measured
Cc1cc(-c2cccc(OCCn3c([N+](=O)[O-])cnc3C)c2)nc2ccccc12	Non-Toxic	11.4%	75.2%	>50%	Active	54.14%	Dose-dependent effect	>93%	68.2%	2.18 h	>93%	Dose-dependent effect	9.4 µM	10.7 µL/min/mg	Dose-dependent effect	> 93%	84.7%	Dose-dependent effect	9.09 µM	72.8%	Activity [19]: >50%; inhibition [20]: Dose-dependent effect; IC50 [20]: 9.81 µM; Activity [21]: 55.5%; inhibition [22]: Active; inhibition [23]: Active
Cc1cc(-c2ccc(OCCn3c([N+](=O)[O-])cnc3C)cc2)nc2ccccc12	Non-Toxic	43.6%	83.2%	>82.3%	Active	82.2%	Dose-dependent effect	>93%	88.5%	2.5 h	>93%	Dose-dependent effect	5.3 µM	9.3 µL/min/mg	Dose-dependent effect	> 93%	83.6%	Dose-dependent effect	4.06 µM	76%	Activity [19]: >80.3%; inhibition [20]: Dose-dependent effect; IC50 [20]: 3.75 µM; Activity [21]: 82.7%; inhibition [22]: Active; inhibition [23]: Active
